Measured values reported in ChEMBL document CHEMBL5143669, “Stapled peptides as scaffolds for developing radiotracers for intracellular targets: Preliminary evaluation of a radioiodinated MDM2-binding stapled peptide in the SJSA-1 osteosarcoma model” (Bioorg Med Chem Lett, 2022).

How the values were obtained:
[1] = Biodistribution in Heart of athymic mouse xenografted with human SJSA-1 cells at 166.5 kBq, iv after 2 hrs by automated gamma counting method; type: ADME, organism-based; settings: in vivo
Procedure, shortened: (§1)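 125I-labeled peptide (166.5 kBq in 100 μL) was injected via tail vein into athymic mice bearing flank SJSA-1 xenografts, n = 5 per time point. Tumors, blood and major organs were gamma-counted at 0.5, 2, 6 and 24 h post-injection. Values are %ID/g.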

[2] = Biodistribution in Tumor of athymic mouse xenografted with human SJSA-1 cells at 166.5 kBq, iv after 24 hrs by automated gamma counting method; type: ADME, organism-based, Neoplasm; settings: in vivo
Procedure, shortened: (§2)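 Athymic mice bearing flank SJSA-1 xenografts received 125I-SIB-labeled peptide (166.5 kBq, 100 μL) by tail vein; groups of five per time point. Tumor, blood and organs were taken at 0.5–24 h and counted by gamma counter; values expressed as %ID/g.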

[3] = Biodistribution in Thyroid of athymic mouse xenografted with human SJSA-1 cells at 166.5 kBq, iv after 24 hrs by automated gamma counting method; type: ADME, organism-based, Thyroid gland; settings: in vivo; procedure, shortened: as §2
[4] = Biodistribution in Large intestine of athymic mouse xenografted with human SJSA-1 cells at 166.5 kBq, iv after 30 mins by automated gamma counting method; type: ADME, organism-based; settings: in vivo, 0.5 h; procedure, shortened: as §1
[5] = Biodistribution in Stomach of athymic mouse xenografted with human SJSA-1 cells at 166.5 kBq, iv after 6 hrs by automated gamma counting method; type: ADME, organism-based; settings: in vivo; procedure, shortened: as §2
[6] = Biodistribution in Spleen of athymic mouse xenografted with human SJSA-1 cells at 166.5 kBq, iv after 2 hrs by automated gamma counting method; type: ADME, organism-based; settings: in vivo; procedure, shortened: as §1
[7] = Drug uptake in MDM2-amplified human SJSA-1 cells expressing wild type p53 at 5 to 50 uM incubated for 30 mins; type: ADME, cell-based; settings: sjsa-1, 0.5 h, dose 5-50 µM
Procedure, shortened: (§3)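 For uptake kinetics, SJSA-1 cells in serum-free RPMI-1640 were incubated 30–120 min with 125I-labeled peptide, with or without 50 μM unlabeled parent peptide. Cells were washed with PBS and lysed, and uptake was normalized to protein (%/mg protein). Triplicates, mean ± SD.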

[8] = Biodistribution in Heart of athymic mouse xenografted with human SJSA-1 cells at 166.5 kBq, iv after 24 hrs by automated gamma counting method; type: ADME, organism-based; settings: in vivo; procedure, shortened: as §1
[9] = Biodistribution in Bone of athymic mouse xenografted with human SJSA-1 cells at 166.5 kBq, iv after 6 hrs by automated gamma counting method; type: ADME, organism-based, Bone element; settings: in vivo; procedure, shortened: as §1
[10] = Biodistribution in Small intestine of athymic mouse xenografted with human SJSA-1 cells at 166.5 kBq, iv after 6 hrs by automated gamma counting method; type: ADME, organism-based; settings: in vivo; procedure, shortened: as §1
[11] = Biodistribution in Lung of athymic mouse xenografted with human SJSA-1 cells at 166.5 kBq, iv after 30 mins by automated gamma counting method; type: ADME, organism-based; settings: in vivo, 0.5 h; procedure, shortened: as §1
[12] = Biodistribution in Muscle of athymic mouse xenografted with human SJSA-1 cells at 166.5 kBq, iv after 6 hrs by automated gamma counting method; type: ADME, organism-based, Muscle tissue; settings: in vivo; procedure, shortened: as §1
[13] = Biodistribution in Blood of athymic mouse xenografted with human SJSA-1 cells at 166.5 kBq, iv after 24 hrs by automated gamma counting method; type: ADME, organism-based; settings: in vivo; procedure, shortened: as §1
[14] = Biodistribution in Skin of athymic mouse xenografted with human SJSA-1 cells at 166.5 kBq, iv after 6 hrs by automated gamma counting method; type: ADME, organism-based, Skin of body; settings: in vivo; procedure, shortened: as §1
[15] = Biodistribution in Bone of athymic mouse xenografted with human SJSA-1 cells at 166.5 kBq, iv after 2 hrs by automated gamma counting method; type: ADME, organism-based, Bone element; settings: in vivo; procedure, shortened: as §1
[16] = Biodistribution in Urinary bladder of athymic mouse xenografted with human SJSA-1 cells at 166.5 kBq, iv after 2 hrs by automated gamma counting method; type: ADME, organism-based; settings: in vivo; procedure, shortened: as §2
[17] = Biodistribution in Urinary bladder of athymic mouse xenografted with human SJSA-1 cells at 166.5 kBq, iv after 30 mins by automated gamma counting method; type: ADME, organism-based; settings: in vivo, 0.5 h; procedure, shortened: as §2
[18] = Drug uptake in MDM2-amplified human SJSA-1 cells expressing wild type p53 at 5 to 50 uM incubated for 1 hr; type: ADME, cell-based; settings: sjsa-1, 1 h, dose 5-50 µM
Procedure, shortened: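 SJSA-1 cells (MDM2-amplified, wild-type p53) in 24-well plates were incubated 1 h with 125I-labeled peptide in serum-free RPMI-1640, with or without unlabeled parent peptide (5–50 μM) for blocking. They were then washed three times with PBS and lysed; retained activity was normalized to well protein (%/mg protein). Triplicates, mean ± SD.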

[19] = Biodistribution in Small intestine of athymic mouse xenografted with human SJSA-1 cells at 166.5 kBq, iv after 30 mins by automated gamma counting method; type: ADME, organism-based; settings: in vivo, 0.5 h; procedure, shortened: as §1
[20] = Stability in human serum assessed as intact peptide level at 37 degC incubated for 72 hrs by RP-HPLC analysis; type: ADME, cell-free; settings: read-out: Drug uptake
Procedure, shortened: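 125I-labeled peptide was incubated in human serum at 37 °C for up to 72 h. Aliquots were run by RP-HPLC (RP-18 column, ethanol/0.05 M sodium acetate pH 5.5 gradient, 1 mL/min), and intact peptide was expressed as percentage of injected activity.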

[21] = Biodistribution in Lung of athymic mouse xenografted with human SJSA-1 cells at 166.5 kBq, iv after 24 hrs by automated gamma counting method; type: ADME, organism-based; settings: in vivo; procedure, shortened: as §1
[22] = Biodistribution in Large intestine of athymic mouse xenografted with human SJSA-1 cells at 166.5 kBq, iv after 2 hrs by automated gamma counting method; type: ADME, organism-based; settings: in vivo; procedure, shortened: as §1
[23] = Biodistribution in Spleen of athymic mouse xenografted with human SJSA-1 cells at 166.5 kBq, iv after 6 hrs by automated gamma counting method; type: ADME, organism-based; settings: in vivo; procedure, shortened: as §1
[24] = Biodistribution in Large intestine of athymic mouse xenografted with human SJSA-1 cells at 166.5 kBq, iv after 6 hrs by automated gamma counting method; type: ADME, organism-based; settings: in vivo; procedure, shortened: as §1
[25] = Biodistribution in Muscle of athymic mouse xenografted with human SJSA-1 cells at 166.5 kBq, iv after 30 mins by automated gamma counting method; type: ADME, organism-based, Muscle tissue; settings: in vivo, 0.5 h; procedure, shortened: as §1
[26] = Drug uptake in MDM2-amplified human SJSA-1 cells expressing wild type p53 assessed as initially bound radioactivity incubated for 1.5 hrs subsequently re-incubating the cells with fresh medium for up to 2 hrs; type: ADME, cell-based; settings: sjsa-1, 1.5 h
Procedure, shortened: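 SJSA-1 cells were loaded with 125I-labeled peptide for 1 h, then reincubated in fresh medium for 0.5–2 h. Cell-retained activity and cumulative release into the supernatant were expressed as percentage of initially bound activity.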

[27] = Biodistribution in Muscle of athymic mouse xenografted with human SJSA-1 cells at 166.5 kBq, iv after 2 hrs by automated gamma counting method; type: ADME, organism-based, Muscle tissue; settings: in vivo; procedure, shortened: as §1
[28] = Drug uptake in MDM2-amplified human SJSA-1 cells expressing wild type p53 at 5 to 50 uM incubated for 60 mins; type: ADME, cell-based; settings: sjsa-1, 1 h, dose 5-50 µM; procedure, shortened: as §3
[29] = Lipophilicity, logD of the compound using n-octanol and phosphate-buffered saline at pH 7.4 by the shake flask method; type: physicochemical
Procedure, shortened: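 Shake-flask partition of the 125I-labeled peptide between n-octanol and PBS pH 7.4; logD from n = 4.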

[30] = Biodistribution in Kidney of athymic mouse xenografted with human SJSA-1 cells at 166.5 kBq, iv after 30 mins by automated gamma counting method; type: ADME, organism-based; settings: in vivo, 0.5 h; procedure, shortened: as §1
[31] = Biodistribution in Thyroid of athymic mouse xenografted with human SJSA-1 cells at 166.5 kBq, iv after 30 mins by automated gamma counting method; type: ADME, organism-based, Thyroid gland; settings: in vivo, 0.5 h; procedure, shortened: as §2
[32] = Biodistribution in Liver of athymic mouse xenografted with human SJSA-1 cells at 166.5 kBq, iv after 24 hrs by automated gamma counting method; type: ADME, organism-based; settings: in vivo; procedure, shortened: as §1

Drug uptake [1]: 2.44 % ID/g
Drug uptake [2]: 0.36 % ID/g
Drug uptake [3]: 0.27 % ID/g
Drug uptake [4]: 0.06 % ID/g
Drug uptake [5]: 1.9 % ID/g
Drug uptake [6]: 1.8 % ID/g
Drug uptake [7]: 104 %/mg protein
Drug uptake [8]: 0.37 % ID/g
Drug uptake [9]: 0.29 % ID/g
Drug uptake [10]: 3.84 % ID/g
Drug uptake [11]: 4.27 % ID/g
Drug uptake [12]: 0.25 % ID/g
Drug uptake [13]: 0.62 % ID/g
Drug uptake [14]: 1.22 % ID/g
Drug uptake [15]: 0.33 % ID/g
Drug uptake [16]: 0.58 % ID/g
Drug uptake [17]: 0.61 % ID/g
Drug uptake [18]: 12.4%
Drug uptake [19]: 0.43 % ID/g
remaining at 72 h [20]: 96%
Drug uptake [21]: 0.33 % ID/g
Drug uptake [22]: 0.24 % ID/g
Drug uptake [23]: 1.99 % ID/g
Drug uptake [24]: 4.44 % ID/g
Drug uptake [25]: 0.16 % ID/g
Drug uptake [26]: 66.4%
Drug uptake [27]: 0.24 % ID/g
Drug uptake [28]: 142 %/mg protein
logD [29]: 1.45
Drug uptake [30]: 3.06 % ID/g
Drug uptake [31]: 0.89 % ID/g
Drug uptake [32]: 4.72 % ID/g
Structure (SMILES): CC(=O)NC(CCCCNC(=O)c1cccc([125I])c1)C(=O)NCCCCCC(=O)N[C@H](C(=O)N[C@@H](CO)C(=O)N[C@@H](Cc1ccccc1)C(=O)N[C@@]1(C)CCCCCC/C=C/CCC[C@@](C)(C(=O)N[C@@H](CCC(=O)O)C(=O)N[C@@H](CC(N)=O)C(=O)N[C@@H](Cc2ccccc2)C(N)=O)NC(=O)[C@H](CC(C)C)NC(=O)[C@H](CC(C)C)NC(=O)[C@H](C)NC(=O)[C@H](Cc2c[nH]c3ccccc23)NC(=O)[C@H](Cc2ccc(O)cc2)NC(=O)[C@H](CCC(=O)O)NC1=O)[C@@H](C)O (some centres not stated)
